TCR CD3 inh: human TCR-CD3 binding inhibition. TAMRA-labeled TCR probe fluorescence, biochemical. inhibition, % at 9.4 µM. 360,000 tested, 0.37% active. AID 651800; in the data active means inhibition above about 19%;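 further: recombinant mutant TCR 2C K166C tagged with TAMRA read by polarization; 0% = receptor in buffer alone and 100% = receptor with positive control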
PRMT1 FP inh: inhibitors of human PRMT1 | Q99873 | recombinant PRMT1, activity-based probe fluorescence polarization | inhibition, % at 2.79 µM | 370,000 tested, 1.3% active;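 active means inhibition above about 21% made by adding two undisclosed values, limit read from the data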
SIAE primary: human SIAE inhibition, primary screen | SIAE FP-Rh probe binding, fluorescence polarization | inhibition, % at 9.66 µM | 370,000 tested, 0.69% active | AID 1053197;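 active means inhibition above a cutoff: mean of compounds within the control limits plus 3 SD of those, cut at about 17% in these data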;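 further: 0% = plate median of compound wells and 100% = probe without SIAE protein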
Target sequence (Q9HAT2 whole entry, looked up): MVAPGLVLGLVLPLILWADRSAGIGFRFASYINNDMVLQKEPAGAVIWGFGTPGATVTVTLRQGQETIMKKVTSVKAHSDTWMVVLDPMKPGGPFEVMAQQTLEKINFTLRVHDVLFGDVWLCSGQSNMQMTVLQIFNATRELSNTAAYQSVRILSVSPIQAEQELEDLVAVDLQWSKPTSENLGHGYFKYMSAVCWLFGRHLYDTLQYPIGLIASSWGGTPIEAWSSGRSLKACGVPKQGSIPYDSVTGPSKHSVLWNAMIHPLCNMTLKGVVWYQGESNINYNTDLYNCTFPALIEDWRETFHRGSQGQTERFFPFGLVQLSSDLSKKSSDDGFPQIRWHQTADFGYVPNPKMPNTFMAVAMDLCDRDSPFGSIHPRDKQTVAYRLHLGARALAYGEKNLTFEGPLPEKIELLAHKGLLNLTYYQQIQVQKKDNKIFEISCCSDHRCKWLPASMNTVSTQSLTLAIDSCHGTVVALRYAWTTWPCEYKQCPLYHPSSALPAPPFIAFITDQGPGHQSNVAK
rCAG RNA binder: r(CAG) repeat RNA binding; TO-PRO-1 dye displacement fluorescence; 370,000 tested, 1.3% active; AID 651821; inhibition, % at 3 µM;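 active means inhibition above the plate cutoff, the mean of all test compounds on that plate plus 3 SD, cut at about 35% in these data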;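 further: 0% = DMSO alone and 100% = 100 µM mitoxantrone as full dye displacement; higher means more dye released from RNA so lower well fluorescence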
ABHD4 inh: inhibitors of mouse ABHD4; AID 720543; inhibition, % at 8.92 µM; purified mABHD4, FP-Rh probe fluorescence polarization; Q8VD66; 370,000 tested, 0.54% active;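 active means inhibition exceeding the mean over every tested compound plus 3 SD, cut at about 30% in these data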;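 further: 0% = plate median of compound wells and 100% = S159A mutant with DMSO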
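system = mouse ABHD4 enzyme, wild type | medium = HEPES pH 7.0, NaCl, Pluronic buffer | also added = FP-Rh probe | incubation = Enzyme–compound pre-incubation 45 min, then probe 60 min, both 25 °C | technique = fluorescence polarization, excitation 525 nm, emission 598 nm, BODIPY TMR filters | controls = S159A mutant high control, sample median low control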
Starred values were filed as active, the others as inactive; . = not tested or not shown. This is a sample that favours compounds with a hit; in the whole collection about 3.3% have one here.

SMILES	TCR CD3 inh	PRMT1 FP inh	SIAE primary	rCAG RNA binder	ABHD4 inh
COc1ccccc1NC(=S)OCCN1CCCC12CCC(c1ccccc1)CC2 (stereo unspecified)	.	22*	0	.	-8
CCc1ccccc1-c1cc(C(=O)OC)c2n(c1=O)CCC2	.	-1	-3	0	7
CCOCCCNc1nc(=S)[nH]c2cc(OC)c(OC)cc12	8	2	4	-4	12
c1csc(-c2nc3c4ccccc4c4ccccc4c3[nH]2)c1	-8	-2	-7	60*	-4
CC(C)(C)c1ccc(C(=O)Nc2cc(Cl)ccc2-c2nn[nH]n2)cc1	.	7	-124	.	-154
CC(=O)NC(Cc1cccc(C)c1)C(=O)NC1CCN(S(=O)(=O)c2ccccc2)CC1 (stereo unspecified)	4	-5	16	-5	-3
CC1(C)CC[C@]2(C(=O)n3ccnc3)CC[C@]3(C)[C@H](C(=O)C=C4[C@@]5(C)C=C(C#N)C(=O)C(C)(C)[C@@H]5CC[C@]43C)[C@@H]2C1	1	1	-5	53*	7
CCCN=C1N/C(=C\c2ccco2)C(=O)N1c1ccccc1	-2	12	1	13	7
Cc1ccc(OCc2nnc(SCC(=O)Nc3nccs3)n2-c2ccccc2)cc1C	-1	-1	-3	2	-7
CCOc1cc(NC(=S)Nc2cccc(C)c2)c(OCC)cc1NC(=O)CC(C)C	-6	24*	9	1	15
O=C(Nc1cccc(S(=O)(=O)Nc2ccc(Cl)cc2)c1)c1ccc(Cl)nc1	-4	4	-88	30	-96
O=C(Nc1ccc(C(=O)O)cc1)/C(=C\C=C\c1ccccc1)NC(=O)c1ccccc1Cl	3	5	-14	37*	-30
COc1ccc(NC(=O)C2=CC(c3ccc(OC)cc3)=NS(=O)(=O)N2C)cc1	-1	1	-8	6	-12
Cn1cnc([N+](=O)[O-])c1Sc1nnc(-c2ccccc2)c(-c2ccccc2)n1	-3	24*	-7	4	-3
CC(C)(C)c1ccc(S(=O)(=O)N2CCCC(C(=O)NCc3ccco3)C2)cc1 (stereo unspecified)	.	0	-2	2	2
Cc1ccc(S(=O)(=O)Nc2ccccc2)cc1[N+](=O)[O-]	3	-2	-4	1	-2
C[C@@H]1CN([C@@H](C)COC(=O)C(C)(C)C)C(=O)c2cc(NC(=O)Nc3ccccc3)ccc2O[C@@H](C)CCCCO[C@H]1CN(C)S(=O)(=O)c1ccc(F)cc1	.	-2	-11	.	-31
CCCCN(C)c1nc(-c2ccco2)c2c(c1C#N)CC(C)(C)OC2	-4	21*	8	33	6
CC(C)(C)NC(=O)c1ccccc1-c1nc2ccccc2s1	2	24*	-4	1	6
C[C@@H]1CN([C@H](C)CO)C(=O)c2cc(Br)cnc2O[C@H]1CN(C)Cc1ccccc1F	0	2	1	-2	4
CCN(CC)CCN(C(=O)c1ccc2ncsc2c1)c1nc2cc3c(cc2s1)OCO3	-2	53*	1	-3	-1
CCCC(NC(=O)CCc1c(C)c2cc3c4c(oc3c(C)c2oc1=O)CCCC4)C(=O)O (stereo unspecified)	8	-6	-5	36*	-8
Nc1nnc(CC(=O)N/N=C/c2cc([N+](=O)[O-])cc(Br)c2O)s1	34*	9	6	59*	39*
CCCCCCCCN1C(=O)[C@@H](CC(=O)N2CCCC2)C[C@@]2(C(=O)OC)C1=C[C@H](COCc1ccccc1)O[C@@H]2C	.	2	1	-1	1
O=C(CN1C2=NCCN2c2ccccc21)c1ccc2c(c1)OCO2	-2	-2	20*	6	-1
SMILES	TCR CD3 inh	PRMT1 FP inh	SIAE primary	rCAG RNA binder	ABHD4 inh
CCN(CC)C(=O)Cn1nc(Cc2ccncc2)c2ccccc2c1=O	.	0	0	6	-2
CCC(=O)N1CCN(c2ccc(NC(=O)c3ccc4c(c3)OCO4)cc2)CC1	-2	0	101*	3	-3
O=C(Nc1ccc(Br)cc1)O[C@@H]1CC[C@@]23CCCN2C(=O)CCC[C@H]3C1	.	-1	-2	.	-2
CC(=O)c1ccc2c(c1)C1C=CCC1C(c1cc3c(cc1Br)OCO3)N2 (stereo unspecified)	-3	-1	-3	5	-5
Oc1cc(Nc2ccccc2)cc2cccnc12	-2	1	6	1	6
CSc1nsc(/C=C/Nc2ccc(C(=O)O)cc2)c1C#N	2	-2	-19	46*	-4
N#Cc1c(NC(=O)c2ccccc2Cl)n(Cc2ccccc2)c2nc3ccccc3nc12	6	2	-3	90*	10
NC(=O)C1CCN(c2nc(-c3ccc4c(c3)CCO4)cs2)CC1	.	-3	-15	.	-3
CN(C)c1ccc(C(=S)N2CCN(c3ccc([N+](=O)[O-])cc3)CC2)cc1	1	23*	10	2	1
Oc1ccc(/C=N\Nc2cc(N3CCOCC3)nc(N3CCOCC3)n2)c(O)c1	-7	3	23*	11	13
C[C@@H]1[C@@H](O)C[C@@]2(C[C@H](O)c3cc(F)ccc3O2)O[C@H]1c1ccccc1Cl	.	-3	-4	-1	-11
O=S(=O)(Nc1nnc(-c2ccccc2)s1)c1ccc(Cl)cc1	0	3	-9	74*	-25
CN/S(=N/S(=O)(=O)c1ccccc1)c1ccc(C)cc1 (stereo unspecified)	5	-1	-1	-5	5
CCOc1ccc(-c2cc(C(=O)OC)c3n(c2=O)CCC3)cc1	.	-3	1	0	1
CCCCc1c(C(=O)O)cc(OC)cc1C(=O)O	2	-2	0	1	-2
C/C(=N\N=C(/N)SC1CC(=O)N(c2ccc(Cl)c(Cl)c2)C1=O)c1cccs1 (stereo unspecified)	3	-1	-46	24	-5
CCOC(=O)C1=C(C)N=c2s/c(=C\c3ccc(C(=O)O)cc3)c(=O)n2C1c1ccc(OC)cc1OC (stereo unspecified)	8	8	-2	9	0
Cc1ccccc1-n1c(SCC(=O)N2CCOCC2)nc(O)c(Cc2ccccc2)c1=O	1	24*	-4	3	-8
O=c1c2cc(F)ccc2sn1-c1ccccc1	8	89*	9	3	20
O=C(O)Cn1c2c(c3ccccc31)CSc1ccc(Cl)cc1-2	9	78*	-7	58*	7
C=C1C(=O)[C@@]23[C@H](O)C[C@@H]4C(C)(C)CC[C@H](O)[C@]4(C)[C@@H]2C[C@H](O)[C@@H]1[C@H]3O	-4	22*	4	2	-1
CCOC(=O)CC[C@@]1(C(=O)OCC)C[C@@H](CC(=O)NCc2cccs2)C(=O)N2CCCC=C21	.	3	2	1	4
CCN1C=CC2=C(C#N)C(N)C(C#N)(C#N)C(c3ccccc3C(F)(F)F)C2C1 (stereo unspecified)	8	22*	6	-2	15
N#CCC[C@H]1CC[C@]2(CCCN(S(=O)(=O)c3ccccc3)C2)O1	.	1	4	3	-9

Source: PubChem (The Scripps Research Institute Molecular Screening Center)
